Laboratory results from ChEMBL document CHEMBL3632596, “Novel Potent N-Methyl-d-aspartate (NMDA) Receptor Antagonists or σ1 Receptor Ligands Based on Properly Substituted 1,4-Dioxane Ring” (J Med Chem, 2015).
The source made the active and inactive calls. No cut-off for these calls is given here.

Assays:
[1] = Displacement of [3H]DTG from sigma2 receptor in rat liver membranes incubated for 120 mins by scintillation counting method in presence of pentazocine; format: cell membranes, Membrane
Method in brief: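 σ2 binding on rat liver membranes using the nonselective radioligand [3H]-DTG. […] Nonspecific binding defined with 10 µM unlabelled DTG. Affinity reported as Ki.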

[2] = Displacement of [3H]MK801 from NMDA receptor PCP binding site in guinea pig brain cortex membranes incubated for 120 mins by scintillation counting method; format: cell membranes, Cavia porcellus
[3] = molecular target: Sigma non-opioid intracellular receptor 1 (Cavia porcellus, UniProt Q60492); experiment: Displacement of [3H]-(+)-pentazocine from sigma 1 receptor in guinea pig brain membranes incubated for 120 mins by scintillation counting method in the presence of pentazocine; format: cell membranes, Membrane
[4] = molecular target: T1, Glutamate NMDA receptor; GRIN1/GRIN2A (Homo sapiens, UniProt Q05586+Q12879); experiment: Binding affinity to NMDA receptor (unknown origin); format: protein-complex assay
Method in brief: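 PCP site of the NMDA receptor in pig brain cortex membranes. Competition binding against [3H]-(+)-MK-801. Nonspecific binding was defined with a large excess of unlabelled (+)-MK-801. Values are reported as Ki.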

[5] = molecular target: T1, Glutamate NMDA receptor; GRIN1/GRIN2A; experiment: Antagonist activity against NR1-1a/NR2A NMDA receptor (unknown origin) expressed in mouse recombinant L(tk-) cells assessed as inhibition of glycine and glutamate induced excitotoxicity incubated for 12 hrs by LDH assay; format: cell-based
Method in brief: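 Mouse fibroblast L(tk-) cells stably carrying a dexamethasone-inducible vector encoding GluN1a and GluN2A. Receptor expression was induced with dexamethasone in the presence of ketamine to limit cell damage. Cells were exposed to (S)-glutamate, glycine and a range of test concentrations for 12 h. Cell death was read as LDH released from lysed cells, measured by formazan dye formation.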

Mus musculus [6] = experiment: Potentiation of morphine-induced antinociception in CD-1 mouse assessed as increase in latency time at 30 mg/kg, sc dosed 30 mins before morphine injection and measured 30 to 90 mins post morphine injection by hot plate test; format: functional, organism-based
Mus musculus [7] = experiment: Potentiation of morphine-induced antinociception in CD-1 mouse assessed as increase in latency time at 50 mg/kg, sc dosed 30 mins before morphine injection and measured 60 mins post morphine injection by hot plate test; format: functional, organism-based
[8] = Selectivity index, ratio of Ki for sigma2 receptor in rat liver membranes to Ki for sigma 1 receptor in guinea pig brain membranes; format: cell membranes
Mus musculus [9] = experiment: Antinociceptive activity in CD-1 mouse assessed as increase in latency time at 50 mg/kg, sc incubated for 30 mins by hot plate test; format: functional, organism-based
Method in brief: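 Hot plate test in mice with test compound given alone s.c. at doses up to 50 mg/kg. Reaction latency read out as %MPE.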

T1 sequence (Q12879 whole entry, other chains not shown): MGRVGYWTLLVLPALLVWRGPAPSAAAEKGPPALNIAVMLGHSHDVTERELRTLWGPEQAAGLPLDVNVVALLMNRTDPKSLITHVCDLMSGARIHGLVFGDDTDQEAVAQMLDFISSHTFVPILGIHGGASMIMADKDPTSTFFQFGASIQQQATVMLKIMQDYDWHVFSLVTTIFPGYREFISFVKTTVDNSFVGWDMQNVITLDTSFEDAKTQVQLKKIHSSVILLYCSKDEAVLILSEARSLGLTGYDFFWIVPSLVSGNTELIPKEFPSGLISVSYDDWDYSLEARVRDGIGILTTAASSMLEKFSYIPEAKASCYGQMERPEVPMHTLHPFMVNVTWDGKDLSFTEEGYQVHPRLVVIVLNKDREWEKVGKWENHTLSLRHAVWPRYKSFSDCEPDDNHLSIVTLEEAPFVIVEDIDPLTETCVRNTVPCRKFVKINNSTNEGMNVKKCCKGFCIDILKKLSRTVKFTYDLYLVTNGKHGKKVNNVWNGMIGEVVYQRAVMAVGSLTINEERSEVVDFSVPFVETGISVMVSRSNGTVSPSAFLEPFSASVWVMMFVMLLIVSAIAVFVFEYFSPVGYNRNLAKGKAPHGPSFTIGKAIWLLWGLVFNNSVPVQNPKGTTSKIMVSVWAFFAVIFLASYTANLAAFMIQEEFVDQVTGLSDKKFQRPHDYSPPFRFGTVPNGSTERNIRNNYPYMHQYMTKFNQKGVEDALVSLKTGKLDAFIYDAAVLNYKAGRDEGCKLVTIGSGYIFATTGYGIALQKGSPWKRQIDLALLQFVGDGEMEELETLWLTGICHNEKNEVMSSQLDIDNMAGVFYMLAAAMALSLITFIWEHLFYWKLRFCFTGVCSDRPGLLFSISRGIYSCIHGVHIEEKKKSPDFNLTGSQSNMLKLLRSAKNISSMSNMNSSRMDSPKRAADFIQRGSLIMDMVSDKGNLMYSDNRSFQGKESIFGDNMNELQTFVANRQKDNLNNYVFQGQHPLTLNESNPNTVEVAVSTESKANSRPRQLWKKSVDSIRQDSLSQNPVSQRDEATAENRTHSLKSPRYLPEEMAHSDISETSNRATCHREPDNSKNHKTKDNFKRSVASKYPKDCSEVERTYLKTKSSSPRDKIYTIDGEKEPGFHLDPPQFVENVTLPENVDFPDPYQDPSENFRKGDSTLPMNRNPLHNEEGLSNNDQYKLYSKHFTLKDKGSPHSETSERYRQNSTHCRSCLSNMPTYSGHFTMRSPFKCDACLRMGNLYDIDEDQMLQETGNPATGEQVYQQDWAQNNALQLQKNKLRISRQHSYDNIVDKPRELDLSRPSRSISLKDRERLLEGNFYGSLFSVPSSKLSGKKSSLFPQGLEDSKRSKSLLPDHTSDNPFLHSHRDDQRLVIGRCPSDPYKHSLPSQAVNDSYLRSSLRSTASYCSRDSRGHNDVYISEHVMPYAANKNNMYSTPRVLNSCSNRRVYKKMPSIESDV
Sigma non-opioid intracellular receptor 1, sequence (Q60492 whole entry): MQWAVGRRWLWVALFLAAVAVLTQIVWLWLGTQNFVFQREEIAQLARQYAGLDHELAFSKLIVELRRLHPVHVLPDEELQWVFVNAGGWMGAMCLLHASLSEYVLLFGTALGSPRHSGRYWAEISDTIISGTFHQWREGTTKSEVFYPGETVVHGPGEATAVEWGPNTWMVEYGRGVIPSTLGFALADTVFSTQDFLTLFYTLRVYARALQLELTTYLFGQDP

SMILES | Ki [1] [nM] | Ki [2] [nM] | Ki [3] [nM] | further results
NC[C@H]1CO[C@H](c2ccccc2)CO1 (racemic) | > 10000 | > 10000 | > 10000 | 
c1ccc(CNC[C@H]2COC[C@H](c3ccccc3)O2)cc1 (racemic) | 4300 | > 10000 | 542 | 
CC[C@]1(c2ccccc2)OC[C@H]([C@@H]2CCCCN2)O1 [ETOXADROL] |  | 22 |  | Ki [4]: 22 nM
c1ccc(CNCCC2COCC(c3ccccc3)(c3ccccc3)O2)cc1 (stereo not given) | > 10000 | > 10000 | 502 | 
CC[C@]1(c2ccccc2)COC[C@@H](CN)O1 (racemic) | > 10000 | > 10000 | > 10000 | 
c1ccc(CNC[C@@H]2COC[C@@](c3ccccc3)(C3CCCCC3)O2)cc1 (racemic) | 4900 | > 10000 | 1500 | 
NCCC1COC(c2ccccc2)(c2ccccc2)CO1 (stereo not given) | > 10000 | > 10000 | > 10000 | 
c1ccc(CNC[C@@H]2CCO[C@H](c3ccccc3)O2)cc1 (racemic) | 174 | > 10000 | 314 | 
CN[C@]1(c2ccccc2Cl)CCCCC1=O [ESKETAMINE] |  | 419 |  | IC50 [5]: 11.4 nM
c1ccc(C2(N3CCCCC3)CCCCC2)cc1 [PHENCYCLIDINE] |  | 28 |  | IC50 [5]: 11.8 nM
c1ccc(CNCC2COC(c3ccccc3)(c3ccccc3)CO2)cc1 (stereo not given) | 1000 | > 10000 | 7.37 | Activity (Mus musculus [6]): inactive; Activity (Mus musculus [7]): Active; Ratio Ki [8]: 136; Activity (Mus musculus [9]): inactive
c1ccc(CNCCC2COC(c3ccccc3)(c3ccccc3)CO2)cc1 (stereo not given) | 841 | > 10000 | 297 | 
NC[C@@H]1COC[C@@](c2ccccc2)(C2CCCCC2)O1 (racemic) | > 10000 | 893 | > 10000 | IC50 [5]: 71.2 nM
CC[C@]1(c2ccccc2)COC[C@H](CNCc2ccccc2)O1 (racemic) | > 10000 | > 10000 | 607 | 
c1ccc(CNC[C@H]2COC[C@@](c3ccccc3)(C3CCCCC3)O2)cc1 (racemic) | > 10000 | > 10000 | 2700 | 
NC[C@H]1COC[C@@](c2ccccc2)(C2CCCCC2)O1 (racemic) | 2500 | 413 | > 10000 | IC50 [5]: 17.7 nM

SMILES | Ki [1] [nM] | Ki [2] [nM] | Ki [3] [nM] | further results
NC[C@@H]1COC[C@H](c2ccccc2)O1 (racemic) | > 10000 | > 10000 | > 10000 | 
Cc1ccccc1NC(=N)Nc1ccccc1C [DITOLYLGUANIDINE] | 64 |  |  | 
c1ccc(C2(c3ccccc3)OC[C@H]([C@@H]3CCCCN3)O2)cc1 [DEXOXADROL] |  |  |  | Ki [4]: […]; IC50 [5]: 9.7 nM
c1ccc(CNCC2COCC(c3ccccc3)(c3ccccc3)O2)cc1 (stereo not given) | 1600 | > 10000 | 4900 | 
c1ccc(CNC[C@@H]2COC[C@H](c3ccccc3)O2)cc1 (racemic) | > 10000 | > 10000 | 155 | 
NC[C@H]1COC[C@H](c2ccccc2)O1 (racemic) | > 10000 | > 10000 | > 10000 | 
NC[C@@H]1CO[C@H](c2ccccc2)CO1 (racemic) | > 10000 | > 10000 | > 10000 | 
NCC1COCC(c2ccccc2)(c2ccccc2)O1 (stereo not given) | 5800 | 712 | > 10000 | IC50 [5]: 24.2 nM
CC[C@]1(c2ccccc2)COC[C@H](CN)O1 (racemic) | > 10000 | > 10000 | > 10000 | 
CC[C@]1(c2ccccc2)COC[C@@H](CNCc2ccccc2)O1 (racemic) | > 10000 | > 10000 | 543 | 
NCCC1COCC(c2ccccc2)(c2ccccc2)O1 (stereo not given) | > 10000 | > 10000 | > 10000 | 
c1ccc(CNCC2CCOC(c3ccccc3)(c3ccccc3)O2)cc1 (stereo not given) | 111 | > 10000 | 3000 | 
c1ccc(CNC[C@@H]2CO[C@@H](c3ccccc3)CO2)cc1 (racemic) | > 10000 | > 10000 | 37 | Ratio Ki [8]: > 270
c1ccc(CNC[C@@H]2CO[C@H](c3ccccc3)CO2)cc1 (racemic) | 698 | > 10000 | 192 | 
NCC1COC(c2ccccc2)(c2ccccc2)CO1 (stereo not given) | > 10000 | > 10000 | 1400 | 
